Measurements gathered from unrelated publications.
Compare with care: the assays were run in different laboratories.
Organism: Enterococcus faecalis
Effect on: microbial growth

Compound | assay | system | conditions | MIC
CCn1cc(C(=O)O)c(=O)c2cc(F)c(N3CCNCC3)cc21 | broth dilution | NCTC12697 | – | 4 µM
Cc1ccc(C)n1-c1ccc(-c2nnc(-c3ccccc3Cl)[nH]2)cc1 | broth dilution | ATCC14506 | 18 h | 16 µg/mL
Cc1ccc2nc(-c3ccc(F)cc3)[nH]c2c1 | broth dilution | ATCC29212 | – | 64 µg/mL
CNC(=O)c1cc(Oc2ccc(NC(=O)Nc3ccc(Cl)c(C(F)(F)F)c3)cc2)ccn1 | – | – | – | > 100 µM
O=C(O)c1cn(C2CC2)c2cc(N3CCNCC3)c(F)cc2c1=O | broth dilution | ATCC14506 | 18 h | < 5 µg/mL
Cc1ccc2nc(-c3ccc([N+](=O)[O-])cc3)n(Cc3ccccc3)c2c1 | broth dilution | ATCC29212 | – | 8 µg/mL
CN[C@H](CC(C)C)C(=O)N[C@H]1C(=O)N[C@@H](CC(N)=O)C(=O)N[C@H]2C(=O)N[C@H]3C(=O)N[C@H](C(=O)N[C@H](C(=O)O)c4cc(O)cc(O)c4-c4cc3ccc4O)[C@H](O)c3ccc(c(Cl)c3)Oc3cc2cc(c3O[C@@H]2O[C@H](CO)[C@@H](O)[C@H](O)[C@H]2O[C@H]2C[C@](C)(N)[C@H](O)[C@H](C)O2)Oc2ccc(cc2Cl)[C@H]1O | broth dilution | ATCC29212 | – | 2 µg/mL
Clc1ccc(Cn2c(-c3ccc(Cl)cc3)nc3ccccc32)cc1 | broth dilution | ATCC29212 | – | 16 µg/mL
C/C(=C\c1ccc(C#N)cc1)C(=O)Nc1ccc(C(=O)N[C@@H](CC(N)=O)C(=O)Nc2ccc(C(=O)Nc3ccc(C(=O)Nc4ccc(C(=O)O)cc4)c(O)c3OC(C)C)cc2)cc1 | – | ATCC29212 | – | 0.5 µg/mL
CSc1ccc(-c2nc3ccccc3[nH]2)cc1 | broth dilution | ATCC29212 | – | 64 µg/mL
Cc1ccc(C)n1-c1ccc(-c2nnco2)cc1 | broth dilution | ATCC14506 | 18 h | 2 µg/mL
C/C=C(\C)c1cc(OC(=O)c2c(C)c(Cl)c(O)c(Cl)c2O)c(C)c(O)c1C(=O)O | broth dilution | ATCC29212 | – | > 64 µg/mL
CC(C)Oc1c(NC(=O)c2ccc(NC(=O)[C@H](CC(N)=O)NC(=O)c3ccc(NC(=O)c4ccc(C#N)cn4)cc3)cc2)ccc(C(=O)Nc2ccc(C(=O)O)cc2)c1O | – | ATCC29212 | – | 0.125 µg/mL
Cc1ccc(C)n1-c1ccc(-c2nnc(-c3cccc([N+](=O)[O-])c3)[nH]2)cc1 | broth dilution | ATCC14506 | 18 h | 31.2 µg/mL
CC1(C)S[C@@H]2[C@H](NC(=O)[C@H](N)c3ccccc3)C(=O)N2[C@H]1C(=O)O | broth dilution | ATCC29212 | – | 2 µg/mL
Cc1cc(=O)[nH]n1C(=O)c1ccc(-n2c(C)ccc2C)cc1 | broth dilution | ATCC14506 | 18 h | 125 µg/mL
Cc1ccc2nc(-c3c4ccccc4cc4ccccc34)[nH]c2c1 | broth dilution | ATCC29212 | – | 64 µg/mL
Cc1ccc(C)n1-c1ccc(-c2nnc(-c3ccc(Br)cc3)[nH]2)cc1 | broth dilution | ATCC14506 | 18 h | 8 µg/mL
Cc1ccc2nc(-c3cccc(O)c3)[nH]c2c1 | broth dilution | ATCC29212 | – | 64 µg/mL
